Rows were chosen to be rich in hits. Some 3.5% of all compounds tested hit in one or more screens of this group.
MrgX1 agonist = activates human MrgX1 receptor signaling | B-score at 10 µM | 0.44% of 310,000 active | MrgX1-HEK293 cells, Fluo-4 calcium fluorescence, agonist mode; hits give high values | AID 588627;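 active = calcium response B-score plate-corrected fluorescence ratio at least 3 library SD, with starting fluorescence B-score inside 5 SD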
Target sequence (Q96LB2 whole entry, looked up): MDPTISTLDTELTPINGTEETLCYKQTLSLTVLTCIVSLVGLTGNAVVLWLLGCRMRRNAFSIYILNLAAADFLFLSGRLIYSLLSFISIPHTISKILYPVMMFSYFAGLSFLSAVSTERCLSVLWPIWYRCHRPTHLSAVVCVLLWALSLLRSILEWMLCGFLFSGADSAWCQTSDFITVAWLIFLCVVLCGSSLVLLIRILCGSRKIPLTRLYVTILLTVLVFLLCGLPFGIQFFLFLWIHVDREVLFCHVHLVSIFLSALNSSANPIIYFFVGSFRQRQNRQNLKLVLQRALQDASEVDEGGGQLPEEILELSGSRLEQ
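Test system: HEK293 cells stably expressing human MrgX1 receptor; amount: 15,000 cells per well; doses: compound delivered in addition one of three; times: overnight plating before 1 h dye loading; detection: Fluo-4 NW calcium-flux fluorescence, kinetic read; read-out basis: B-scored fluorescence response ratio; controls: positive and negative controls per plate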
MrgX1 antag = antagonists of human MrgX1 receptor. Q96LB2. MRGX1-HEK293 calcium flux, Fluo-4, BAM8-22 antagonism; hits give low values. B-score at 10 µM. 1.3% of 310,000 active. AID 588676;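 active = calcium-response B-score plate-corrected more than 3 library SD below zero, starting fluorescence within 5 deviations, no agonist response on first addition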;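 also: peak minus trough fluorescence over baseline after final BAM8-22 challenge near maximal dose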
MrgX1 PAM = allosterically activates human MrgX1 receptor signaling; 0.63% of 310,000 active; MrgX1-HEK293, Fluo-4 calcium flux, FDSS; hits give high values; AID 588675; Q96LB2; B-score at 10 µM;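 active = plate-corrected calcium response at least 3 library SD above typical, normal starting fluorescence, not activating the receptor alone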;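 also: compound read alongside a low EC10 to EC30 dose of BAM8-22 agonist; peak minus trough fluorescence over baseline measured at the second addition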
RGS4 inh = human RGS4 inhibition. P49798. HEK293 M3R/RGS4 inducible, Fluo-4 calcium flux; hits give high values; triggered by carbachol at its EC20. B-score at 10 µM. 0.45% of 310,000 active. AID 463165;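 active = B-score, a plate-corrected calcium signal, over three deviations above library mean, with baseline fluorescence within five deviations of library mean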;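 also: RGS4 expression induced by doxycycline in cells with stable M3 receptor; B-score is computed from the integrated fluorescence ratio over baseline after carbachol; higher B-score means a larger calcium signal and so more RGS4 inhibition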
Target sequence (P49798 whole entry, looked up): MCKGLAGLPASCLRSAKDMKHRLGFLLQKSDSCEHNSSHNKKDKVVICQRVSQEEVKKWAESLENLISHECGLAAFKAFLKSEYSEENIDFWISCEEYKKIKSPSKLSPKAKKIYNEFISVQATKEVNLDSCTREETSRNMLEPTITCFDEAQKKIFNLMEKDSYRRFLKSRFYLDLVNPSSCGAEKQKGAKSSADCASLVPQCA
RGS4 act = RGS4 potentiation or activation. B-score at 10 µM. 0.92% of 310,000 active. HEK293 M3R/inducible RGS4, carbachol calcium flux Fluo4; hits give low values;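 active = B-score of the integrated calcium signal more than 4 SD below the library mean, with starting fluorescence not abnormally high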;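 also: negative B-score means reduced calcium response which marks RGS4 activation or potentiation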
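Assay system: Inducible-RGS4 HEK293 cells carrying M3 receptor | Schedule: Compound preincubation 20 min at room temperature before agonist | Signal: Kinetic calcium fluorescence imaging with Fluo4-AM dye, 2 µM | Read-out basis: B score from integrated fluorescence ratio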
RGS4 block valid = RGS4 inhibitor validation | calcium response, % at 10 µM | 65% of 1,700 active | AID 492999 | HEK293 M3R/RGS4, carbachol calcium Fluo-4 fluorescence; carbachol added at its EC20; 0 = buffer wells, 100 = carbachol control | shares compounds with RGS4 inh;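 active = duplicate-averaged calcium response above the buffer-only control mean plus 5 SD of those controls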;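 also: integrated fluorescence ratio F max minus min over baseline F0; higher response in RGS4-induced cells means RGS4 inhibition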
RGS4 uninduced = non-induced cell nonspecific activity of RGS4 inhibitors | shares compounds with RGS4 inh | HEK293 M3R non-induced, carbachol calcium Fluo-4; submaximal (EC20) carbachol stimulus; buffer wells 0%, carbachol control wells 100% | activity (percent), % at 10 µM | 20% of 1,900 active | AID 493000; call rule not given here;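 also: RGS4 induction absent so cells express M3R without RGS4; higher means more calcium signal and flags a non-specific hit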
RGS4 inh ctr2 = second RGS4 inhibitor counter-screen in uninduced cells lacking carbachol; shares compounds with RGS4 inh; HEK293 M3R/RGS4 non-induced, Fluo-4 calcium, no carbachol; normalised: buffer wells 0%, carbachol wells 100%; calcium response (agonist-mode artifact), % at 10 µM; 22% of 1,900 active;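 active = duplicate-averaged calcium rise in uninduced cells above buffer wells' mean plus 5 SD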
Numbers without * were called inactive; i = inactive; nt = no result given.

SMILES	MrgX1 agonist	MrgX1 antag	MrgX1 PAM	RGS4 inh	RGS4 act	RGS4 block valid	RGS4 uninduced	RGS4 inh ctr2
CC(C)(C)OC(=O)Nc1ncnc2c1ncn2C1OC(CO)C2OC(C)(C)OC21 (configuration not stated)	i	i	i	i	i	nt	nt	nt
Cc1ccc(NC(=O)NCC2CCN(Cc3cccc(Cl)c3)CC2)c(Cl)c1	i	i	i	i	i	nt	nt	nt
Cc1ccc(N=C2NC(=O)/C(=C/c3cccnc3)S2)c(C)c1	i	i	i	7.89*	i	19.5%*	i	i
CCN1CCN(c2ccc(S(=O)(=O)N3CCOCC3)cc2NC(=O)c2sccc2C)CC1	i	i	i	i	i	nt	nt	nt
O=C(NCCN1CCOCC1)C1CCN(c2ncnc3c2sc2cccc(F)c23)CC1	i	i	i	i	i	nt	nt	nt
CCOC(=O)N1CCc2c(sc3c2c(=O)n(Cc2ccccc2)c(=O)n3Cc2cccc(C)c2)C1	i	i	i	6.84*	i	31.5%*	38.5%*	i
COc1ccc(-c2noc(CN(C(=O)c3ccc4c(c3)OCO4)C(C)C)n2)cc1	i	i	i	i	i	nt	nt	nt
Cc1cccc(/C(N)=N/OC(=O)c2ccc(Br)o2)c1	i	i	i	5.24*	i	i	i	i
CCOc1ccc(/C=C/[N+](=O)[O-])c2ccccc12	41.9*	i	i	23*	i	45.0%*	i	27.0%*
COc1ccc(-n2cc3c(-c4cccc(Br)c4)nnc(C)c3n2)cc1	i	i	i	i	i	nt	nt	nt
Clc1ccc(-c2csc(N/N=C\c3cccnc3)n2)cc1	i	i	i	i	i	nt	65.0%*	i
Cc1cc(=O)[nH]c(SCc2nnnn2-c2ccc(Cl)cc2)n1	i	i	i	i	i	nt	nt	nt
COc1cc(-c2csc(NC3CCCCC3)n2)cc(OC)c1OC	i	i	i	i	i	nt	nt	nt
O=C(CC(SCCO)c1ccc([N+](=O)[O-])cc1)c1ccco1 (configuration not stated)	i	i	i	5.44*	i	11.0%*	i	i
C/C(=N\NC(=O)c1nnn(-c2nonc2N)c1CN1CCc2ccccc21)c1ccccc1O	i	i	i	i	i	nt	nt	nt
CC(=O)N1CCN(C2c3cccc4cccc(c34)C2NS(=O)(=O)c2ccccc2)CC1 (configuration not stated)	i	i	i	i	i	nt	nt	nt
CC1CCCCN1Cc1c(O)ccc2c(=O)c(-c3nc4ccccc4s3)c(N)oc12 (configuration not stated)	i	i	i	11.5*	i	10.5%*	i	i
COC(=O)/C=C/S(=O)(=O)c1ccc(NC(C)=O)cc1	i	i	i	5.97*	i	53.5%*	37.5%*	13.0%*
CCCC(=O)N(CCN1CCOCC1)c1nc2c(OC)ccc(OC)c2s1	i	i	i	i	i	nt	nt	nt
CC(=O)CSc1nnc(-c2ccc(S(=O)(=O)N3CCCC3)cc2)n1C	i	i	i	i	i	nt	nt	nt
O=C1C(=O)N(CCc2c[nH]c3ccccc23)C(c2cccnc2)/C1=C(/O)c1ccccc1 (configuration not stated)	i	i	i	i	i	nt	nt	nt
Cc1ccc(-c2cc(-c3ccc(F)cc3)nc(N)c2C#N)o1	i	i	i	5.97*	i	i	i	i
O=S(=O)(C/C(=C/CO)S(=O)(=O)c1ccccc1)c1ccccc1	33.8*	i	i	10.3*	i	38.0%*	35.5%*	16.0%*
COc1ccc(Cl)cc1NC(=O)c1cc(-c2cc(C)ccc2O)n[nH]1	i	i	i	i	i	i	i	i
CCOC(=O)c1c(-c2ccc(C)o2)csc1NC(=O)CSc1nnnn1-c1ccccc1	i	i	i	9.86*	i	i	i	i
SMILES	MrgX1 agonist	MrgX1 antag	MrgX1 PAM	RGS4 inh	RGS4 act	RGS4 block valid	RGS4 uninduced	RGS4 inh ctr2
COCCC(=O)NNS(=O)(=O)c1ccc(Cl)cc1	i	i	i	i	i	nt	nt	nt
CCCCn1c(SCC(=O)NNC(=O)c2ccco2)nnc1-c1ccco1	i	i	i	i	i	nt	nt	nt
Cc1cnc(C(=O)OC(C)C(=O)NCc2ccccc2)cn1 (configuration not stated)	i	i	i	i	i	nt	nt	nt
CCC(C)NC(=O)C1CCN(S(=O)(=O)c2cc([N+](=O)[O-])ccc2Cl)CC1 (configuration not stated)	i	i	i	i	i	nt	nt	nt
COc1ccc(/C(O)=C2/C(=O)C(=O)N(c3ccccn3)C2c2ccc(F)cc2)cc1 (configuration not stated)	i	i	i	i	i	nt	nt	nt
Cc1ccc(CNC(=O)Cc2ccc(-n3cccc3)cc2)cc1	i	i	i	i	i	nt	nt	nt
Cc1nn(-c2ccccc2)c2c1C(c1ccc(Cl)cc1)N(c1ccccc1)C(=O)N2 (configuration not stated)	i	i	i	i	i	nt	nt	nt
CC(C)CNC(=S)N1CCC(Cc2ccccc2)CC1	i	i	i	i	i	nt	nt	nt
Cc1ccc(Nc2nc(N)nc(CN3CCN(c4ccccc4)CC3)n2)cc1Cl	i	i	i	6.6*	i	14.5%*	i	i
COc1cc(/C=C/C(=O)c2ccc(O)cc2)ccc1OCC#N	i	i	i	4.67*	i	10.5%*	i	i
NC(=S)Cc1ccc(Cl)cc1Cl	i	i	i	i	i	nt	nt	nt
COc1ccc(C(=O)N2CCCCCC2)cc1OC1CCN(C(C)=O)CC1	i	i	i	i	i	nt	nt	nt

High-throughput results deposited in PubChem BioAssay by Johns Hopkins Ion Channel Center.
